Source: PubChem BioAssay
Most compounds without a hit are left out; they make up all but 4.3% or so of the library.
STAT1 activator = activators of IFN-gamma induced STAT1 signaling; NIH 3T3 STAT1-luciferase reporter, luminescence; 100% = IFN-gamma alone, no compound; AID 932; 200,000 compounds, 2.6% hits; activation (% of control), % at 5.5 µM;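 active = activation above the screen-wide mean activation plus 3 SD, cut at about 130% in these data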;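 note: raw ratio to IFN-gamma control signal so 100% means no change and 0% no light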
STAT3 blocker = STAT3 signaling inhibition; 190,000 compounds, 0.89% hits; U3A cells, IL-6 STAT3-luciferase reporter, luminescence; host cell line lacks STAT1; inhibition, % at 5.5 µM;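 active = inhibition above the mean inhibition across all screened compounds plus 3 SD, cut at about 44% in these data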;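 note: 0% = DMSO only wells and 100% = 100 µM nifuroxazide control wells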
STAT1 blocker = STAT1 signaling inhibition | inhibition, % at 5.5 µM | NIH 3T3 STAT1-luciferase reporter, IFN-gamma, luminescence | 200,000 compounds, 0.35% hits | AID 920;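 active = inhibition above a set limit, the mean inhibition across all tested compounds plus 3 SD, cut at about 34% in these data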;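 note: 0% = IFN-gamma with DMSO and 100% = IFN-gamma with 300 µM nifuroxazide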
STAT3 activator = increases IL-6 driven STAT3 reporter signal; 190,000 compounds, 0.91% hits; U3A cells, IL-6 STAT3-luciferase reporter, luminescence; 100% = signal with IL-6 EC80 alone; activation (% of control), % at 5.6 µM;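 active = activation above the screen-wide mean of compound activation plus 3 SD, cut at about 130% in these data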;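 note: 0% = background luminescence of wells with medium and substrate only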
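Material: human U3A cells carrying STAT3-luciferase construct. Measured by: reporter luminescence signal. Timing: compound 1 h, then IL-6 6 h at 37 °C.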
STAT1 activ conf = STAT1 activation, confirmation assay. shares compounds with STAT1 activator. NIH 3T3 STAT1-luciferase reporter, IFN-gamma potentiation, luminescence; 100% = IFN-gamma EC80 alone, no compound. activation (% of control), % at 5.7 µM. 1,200 compounds, 97% hits;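 active = activation above a set limit carried over from the earlier primary STAT1 screen, cut at about 140% in these data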;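 note: simple ratio to median IFN-gamma plus DMSO wells so 0% means no light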
NFkB act STAT1ct = counter-screen for STAT1 activators: NF-kappaB activation; 1,200 compounds, 43% hits; activation (% of control), % at 5.7 µM; HEK293T NF-kB luciferase reporter, TNF-alpha stimulated, luminescence; 100% = TNF-alpha with vehicle only; shares compounds with STAT1 activator;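 active = activation above the mean of solvent-only control wells plus 3 SD, set per campaign, cut at about 130% in these data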;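 note: TNF-alpha given at a submaximal dose yielding about 80% of full reporter signal; values are well signal over median control so 100% means no change and 0% no light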
STAT3 act 2 = counter-screen for STAT1 activators: human STAT3 activation; shares compounds with STAT1 activator; U3A cells STAT3-luciferase reporter, IL-6, luminescence; cells lack STAT1; 100 = IL-6 alone, no compound effect; activation (% of control), % at 5.7 µM; 1,200 compounds, 46% hits;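 active = activation above the solvent-only control well mean plus 3 SD, set per plate batch, cut at about 110% in these data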;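 note: 0% = no luminescence and 100% = median IL-6 plus DMSO wells; higher means more STAT3 reporter activation so hits are non-selective activators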
* = called active by the depositor; x = not tested or not shown.

SMILES	STAT1 activator	STAT3 blocker	STAT1 blocker	STAT3 activator	STAT1 activ conf	NFkB act STAT1ct	STAT3 act 2
Cc1ccc2nc(SCC(=O)N/N=C/c3ccco3)cc(C)c2c1	91	16	9	88	x	x	x
OCCOCCNc1ncnc2c1cnn2-c1ccc(Cl)cc1	157*	10	-63	96	225*	133*	116*
COc1ccccc1-c1nnc(SCC(=O)N2CCC(C)CC2)o1	101	-18	-1	117	x	x	x
O=C(Nc1ccc(N2CCCC2)c(Cl)c1)c1ccc([N+](=O)[O-])o1	159*	10	-67	96	98	133*	103
N#C/C(=N\Nc1ccc(Cl)cc1)C(=N)N1CCCCC1	223*	21	-135	85	316*	149*	118*
COC(=O)CSc1cc(C)nc2ccc(OC)cc12	98	12	2	92	x	x	x
O=C(CCn1nnc(-c2cccs2)n1)NCc1ccccc1Cl	97	8	3	98	x	x	x
C/C(=N\NC(=O)c1nn(C)c(C)c1Br)c1ccc(NC(=O)c2ccoc2C)cc1	179*	28	-87	81	119	115	89
CC1CC(C)CN(CCCCOc2ccc([N+](=O)[O-])cc2)C1 (stereo unspecified)	105	3	-6	101	x	x	x
CCN(CC)C(=O)CNc1ccc(C(F)(F)F)cc1[N+](=O)[O-]	91	0	9	101	x	x	x
N/C(=N\OC(=O)c1ccc(F)cc1)c1nonc1N	121	0	-24	98	x	x	x
c1ccc(SCc2cc(-c3ccccc3)no2)cc1	162*	14	-70	97	175*	127	102
Cc1cccc(Nc2ncnc3c2cnn3C)c1	106	16	-8	90	x	x	x
Cc1scc(C(=O)N/N=C/c2ccc(Cl)s2)c1C	151*	-6	-58	105	181*	130	102
Cc1cccc(NC(=O)Nc2ccc(C#N)cc2)n1	208*	26	-122	78	141*	136*	125*
CCCc1cc(=O)[nH]c(SCC(=O)Nc2ccc(Br)cc2Br)n1	100	1	0	102	x	x	x
Fc1ccccc1Nc1nc2c(s1)CCc1ccccc1-2	198*	-34	-110	127	268*	157*	161*
c1ccc(-c2csc(N3CCSCC3)n2)cc1	160*	4	-63	97	129*	126	96
COc1ccccc1C(=O)NN=C1CCN(Cc2ccccc2)CC1	95	4	6	100	x	x	x
O=C(CSc1nc2ncccc2[nH]1)c1cccc([N+](=O)[O-])c1	103	12	-3	91	x	x	x
c1cnc(SCCCOc2ccc3ccccc3c2)nc1	112	-6	-13	107	x	x	x
COc1nc(C)ccc1-c1noc(-c2ccccn2)n1	124	38	-26	70	x	x	x
Cc1cc(C(=O)CN2C(=O)C(=O)N(Cc3ccccc3)C2=O)c(C)n1-c1ccccc1F	103	-4	-2	104	x	x	x
CCOC(=O)CNC(=O)N1CCCC(C(=O)c2cccc(Cl)c2)C1 (stereo unspecified)	101	7	-1	99	x	x	x
Cc1cc(C)nc(NC(=O)Nc2ccc3c(c2)OCO3)c1	156*	19	-62	86	204*	128	99
COc1ccc2nc(NC(=O)Nc3ccccc3)sc2c1	205*	24	-116	81	280*	117	98
O=C(NCc1ccccc1F)c1ccc2c(c1)OCO2	99	0	1	105	x	x	x
c1ccc(-c2csc(Nc3ncccn3)n2)cc1	157*	3	-64	99	240*	113	95
CCOC(=O)/C=C/COc1ccccc1[N+](=O)[O-]	154*	-4	-58	107	146*	119	100
